Assay results from ChEMBL document CHEMBL1135731, “Synthesis and nicotinic binding studies on enantiopure diazine analogues of the novel (2-chloro-5-pyridyl)-9-azabicyclo[4.2.1]non-2-ene UB-165” (J Med Chem, 2002).

Legend:
[1] = molecular target: Neuronal acetylcholine receptor; alpha4/beta2 (Rattus norvegicus, UniProt P09483+P12390); assay: Binding affinity to Nicotinic acetylcholine receptor alpha4-beta2 using +/-[3H]epibatidine as radioligand in rat brain; type: tissue-based
Summary of the method: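 Crude synaptic P2 membranes from Sprague–Dawley rat forebrain (cerebellum and medulla excluded), washed in HEPES-salt buffer pH-unspecified (HEPES 15 mM, NaCl 120 mM, KCl 5.4 mM, MgCl2 0.8 mM, CaCl2 1.8 mM). Mean ± SEM, n = 3-5.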

[2] = molecular target: Neuronal acetylcholine receptor subunit alpha-7 (Rattus norvegicus, UniProt Q05941); assay: Binding affinity to subtype Nicotinic acetylcholine receptor alpha7 using [3H]-MLA as radioligand in rat brain; type: tissue-based
Summary of the method: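 Rat brain membrane fractions in HEPES-salt solution, competition against [3H]MLA at 22 °C. Nonspecific binding defined with 1 μM MLA. […] Mean ± SEM of 3-5 independent experiments.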

Neuronal acetylcholine receptor; alpha4/beta2, sequence (P09483 whole entry): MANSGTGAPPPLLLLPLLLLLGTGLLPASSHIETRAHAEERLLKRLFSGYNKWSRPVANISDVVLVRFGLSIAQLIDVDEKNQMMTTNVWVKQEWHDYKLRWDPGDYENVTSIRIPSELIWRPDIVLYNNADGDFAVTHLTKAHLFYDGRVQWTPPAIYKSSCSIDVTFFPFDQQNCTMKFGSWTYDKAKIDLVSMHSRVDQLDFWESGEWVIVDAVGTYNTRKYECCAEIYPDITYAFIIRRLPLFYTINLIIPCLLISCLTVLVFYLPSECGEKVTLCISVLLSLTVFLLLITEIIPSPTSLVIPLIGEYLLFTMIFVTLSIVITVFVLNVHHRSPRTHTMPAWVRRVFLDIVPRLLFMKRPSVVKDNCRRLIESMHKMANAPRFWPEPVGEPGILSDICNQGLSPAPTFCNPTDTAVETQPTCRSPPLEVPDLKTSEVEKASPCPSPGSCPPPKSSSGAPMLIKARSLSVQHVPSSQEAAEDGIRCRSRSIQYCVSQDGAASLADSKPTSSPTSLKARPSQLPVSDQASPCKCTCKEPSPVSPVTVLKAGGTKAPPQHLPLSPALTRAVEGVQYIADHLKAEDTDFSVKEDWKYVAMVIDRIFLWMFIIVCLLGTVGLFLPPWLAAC
Neuronal acetylcholine receptor; alpha4/beta2, sequence (P12390 whole entry): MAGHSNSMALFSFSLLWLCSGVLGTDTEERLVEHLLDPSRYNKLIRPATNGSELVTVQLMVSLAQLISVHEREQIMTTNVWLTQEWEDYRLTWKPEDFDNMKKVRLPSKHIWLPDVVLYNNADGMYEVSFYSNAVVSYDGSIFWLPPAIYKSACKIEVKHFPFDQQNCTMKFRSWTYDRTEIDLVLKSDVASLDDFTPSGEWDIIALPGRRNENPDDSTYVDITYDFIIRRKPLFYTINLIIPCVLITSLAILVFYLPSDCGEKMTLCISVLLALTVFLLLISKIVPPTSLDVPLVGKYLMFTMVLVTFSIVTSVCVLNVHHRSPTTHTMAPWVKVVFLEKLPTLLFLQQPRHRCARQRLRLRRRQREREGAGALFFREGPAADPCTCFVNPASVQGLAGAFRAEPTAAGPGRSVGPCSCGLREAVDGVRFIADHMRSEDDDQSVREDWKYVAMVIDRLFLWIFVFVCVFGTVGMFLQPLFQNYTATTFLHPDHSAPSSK
Neuronal acetylcholine receptor subunit alpha-7, sequence (Q05941 whole entry): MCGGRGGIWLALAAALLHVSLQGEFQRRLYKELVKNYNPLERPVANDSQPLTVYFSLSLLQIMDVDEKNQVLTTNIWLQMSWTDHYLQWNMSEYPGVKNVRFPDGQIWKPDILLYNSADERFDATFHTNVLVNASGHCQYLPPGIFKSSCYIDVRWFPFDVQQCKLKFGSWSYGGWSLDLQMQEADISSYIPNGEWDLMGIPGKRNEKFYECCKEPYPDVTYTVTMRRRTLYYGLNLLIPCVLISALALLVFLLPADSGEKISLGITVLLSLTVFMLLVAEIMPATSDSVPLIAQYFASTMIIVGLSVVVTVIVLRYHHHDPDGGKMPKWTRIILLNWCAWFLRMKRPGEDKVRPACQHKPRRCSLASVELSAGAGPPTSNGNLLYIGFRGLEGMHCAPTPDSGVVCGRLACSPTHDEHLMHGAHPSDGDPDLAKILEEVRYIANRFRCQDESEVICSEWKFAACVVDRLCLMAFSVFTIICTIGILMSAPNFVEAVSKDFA

| Compound | Ki [1] [nM] | Ki [2] [nM] |
| --- | --- | --- |
| C1=C(c2ccnnc2)C2CC[C@H](CC1)N2 | 19 | > 10 |
| C1=C(c2cnccn2)C2CC[C@H](CC1)N2 | 12 | 250 |
| C1=C(c2cncnc2)C2CC[C@H](CC1)N2 | 0.14 | 10.7 |
| C1=C(c2cccnc2)C2CC[C@H](CC1)N2 | 0.051 | 0.95 |
| Clc1ccc(C2=CCC[C@H]3CCC2N3)cn1 |  | 12 |
